Results as given in paper PMC4715857 (Osteoporosis International, 2015).
Where two headings read alike, the source gives them in different places. Blank lines part the entries; values can stand above or below the compound they belong to.

Experiments:
[1] = Plasma ONO-5334 pharmacokinetics; format: in vivo, healthy postmenopausal women; settings: day 5, 150 mg SRT, morning regimen
Method in brief: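 Oral sustained-release tablet, 150 mg once daily for 5 days per period, fed. Randomized crossover with ≥10-day washout. Blood taken via IV cannula over 12 h on day 1 and 24 h on day 5, hourly 1–6 h postdose. Plasma solid-phase extracted and assayed by validated LC-MS/MS (LLOQ 0.02 ng/mL). Cmax, Tmax and AUC24h derived noncompartmentally; day-5 morning/evening geometric mean ratios with 90% CI by ANOVA; Tmax by Wilcoxon signed rank test.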

[2] = test system: bone mineral density (BMD); settings: postmenopausal women with osteoporosis, 24 months of therapy ref 6; cited from earlier work
[3] = test system: urinary CTX-I; assay: Urinary CTX-I/creatinine bone resorption marker; format: in vivo, healthy postmenopausal women; settings: 150 mg SRT once daily 5 days
Method in brief: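 Urinary CTX-I was measured by Urine CrossLaps ELISA and normalized to creatinine. Baseline urine was taken on day −1, and postdose urine on days 1 and 5, with collection at 08:00 (morning dosing) or 20:00 (evening dosing). Dosing was 150 mg sustained-release tablet once daily for 5 days, fed. Results expressed as % change from time-matched baseline; 24-h AUE compared by ANCOVA, with post-hoc repeated-measures analysis.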

[4] = test system: serum CTX-I; settings: cited from earlier work; for serum CTX reduction: postmenopausal women
[5] = Safety assessments / adverse events; format: in vivo, healthy postmenopausal women; settings: 150 mg once daily for 5 days per period
Method in brief: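 Each crossover period (5 days' dosing) included clinical laboratory tests, vital signs, 12-lead ECG and physical examination on admission and at follow-up. Vital signs were also taken at baseline, on all treatment days and at discharge. Adverse events were coded with MedDRA version 14.1. Fourteen subjects were in the safety analysis, and data were summarized in SAS.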

[6] = 100 mg sustained-release tablet (SRT), morning, repeat administration ref 7, 8; cited from earlier work
[7] = test system: bone strength; settings: ovariectomized rats ref 5; cited from earlier work
[8] = test system: serum CTX-I; assay: Serum CTX-I bone resorption marker; format: in vivo, healthy postmenopausal women; settings: for time over which >60% suppression of CTX-I was sustained: 150-mg SRT for 5 days
Method in brief: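 Serum CTX-I was measured by CrossLaps ELISA. Baseline profile on day −1 via cannula at set clock times over 24 h, ending just before the first dose (08:00 morning, 20:00 evening period). Results expressed as % change from clock-time-matched baseline; 24-h AUE compared morning vs evening by ANCOVA, with post-hoc repeated-measures analysis.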

[9] = test system: urinary CTX-I; settings: 12 weeks of treatment, healthy postmenopausal women ref 30; cited from earlier work
[10] = test system: bone resorption markers; settings: premenopausal women ref 14, cited from earlier work
[11] = test system: serum CTX-I; settings: oral calcitonin, healthy postmenopausal women ref 15; cited from earlier work

mean trough plasma concentration [1]: 9.4 ng/mL
Compound: C[C@@H]1CS/C(=N\NC(=O)C(=O)[C@@H](NC(=O)C2CCCCCC2)C2CCOCC2)N1C [ONO-5334]
effect on cortical and trabecular bone mineral density (BMD) [2]: significantly improved
greater suppression of 24-h urinary CTX-I/creatinine AUE, morning than evening [3]: 7%
suppression of serum CTX-I [4]: approximately 60%
laboratory safety data, vital signs, electrocardiogram or physical examinations [5]: no clinically relevant
safety findings [5]: no safety findings of concern
mean half-life [6]: 15 h
median time to maximum plasma concentration (Tmax) [6]: 4 h
effect on bone strength [7]: improved bone strength
greater suppression of 24-h serum CTX-I AUE, morning than evening ([8]; 150 mg SRT once daily 5 days): 6%
duration of impact on bone resorption ([8]; 150-mg SRT): ≥ 24 h
time of lowest serum CTX-I levels postdose ([8]; after morning and evening administration): 8 h
plasma ONO-5334 concentration required to produce 60% reduction of serum CTX-I ([8]; day 5, scatter plot of plasma concentration vs serum CTX-I %CFB, both regimens): ≥ 10 ng/mL
time over which >60% suppression of CTX-I was sustained ([8]; evening administration): 12 h
CTX-I suppression over 24 h ([8]; morning administration, 150 mg SRT for 5 days): > 60%
time over which >60% suppression of CTX-I was sustained ([8]; morning administration): 24 h

Compound: NCCCC(O)(P(=O)(O)O)P(=O)(O)O [alendronate]
Serum CTX-I decreases ([4]; following 30–36 months of therapy ref 28, 29): 67–70%
urinary CTX-I reduction [9]: 53%

Compound: CCCN1CCN(c2ccc(C(=O)NC3(C(=O)NCC#N)CCCCC3)cc2)CC1 [balicatib]
serum CTX reduction ([4]; 1-year study ref 22): 61%

Compound: [Ca] [elemental calcium, calcium]
effect on bone resorption ([10]; 1000 mg at bedtime): suppressed nighttime increases of bone resorption
effect on bone resorption ([10]; 1000 mg, morning administration): no effect

Compound: CC(C)(F)C[C@H](N[C@@H](c1ccc(-c2ccc(S(C)(=O)=O)cc2)cc1)C(F)(F)F)C(=O)NC1(C#N)CC1 [odanacatib]
suppression of serum CTX-I [4]: approximately 60%
continuous reductions of serum CTX-I ([4]; postmenopausal women with low BMD, following 5 years of treatment ref 4): 55%
reductions of serum CTX-I ([4]; postmenopausal women with low BMD, once-weekly, most of the first year of treatment ref 25): > 60%
serum CTX reduction ([4]; single or repeated doses for 3 weeks ref 23, 24): 62–66%

Compound: calcitonin [oral calcitonin]
duration of impact on bone resorption [11]: about 12 h
